Data published in article PMC2195561 (The Journal of Experimental Medicine, 1999).
No end group written: not given here.

How the values were obtained:
TAP [1] = biological target: T1, TAP (Homo sapiens, UniProt Q03518+Q03519); assay: Competition of TAP-mediated translocation of iodinated peptide 417; format: biochemical
T1 sequence (Q03518 1-748): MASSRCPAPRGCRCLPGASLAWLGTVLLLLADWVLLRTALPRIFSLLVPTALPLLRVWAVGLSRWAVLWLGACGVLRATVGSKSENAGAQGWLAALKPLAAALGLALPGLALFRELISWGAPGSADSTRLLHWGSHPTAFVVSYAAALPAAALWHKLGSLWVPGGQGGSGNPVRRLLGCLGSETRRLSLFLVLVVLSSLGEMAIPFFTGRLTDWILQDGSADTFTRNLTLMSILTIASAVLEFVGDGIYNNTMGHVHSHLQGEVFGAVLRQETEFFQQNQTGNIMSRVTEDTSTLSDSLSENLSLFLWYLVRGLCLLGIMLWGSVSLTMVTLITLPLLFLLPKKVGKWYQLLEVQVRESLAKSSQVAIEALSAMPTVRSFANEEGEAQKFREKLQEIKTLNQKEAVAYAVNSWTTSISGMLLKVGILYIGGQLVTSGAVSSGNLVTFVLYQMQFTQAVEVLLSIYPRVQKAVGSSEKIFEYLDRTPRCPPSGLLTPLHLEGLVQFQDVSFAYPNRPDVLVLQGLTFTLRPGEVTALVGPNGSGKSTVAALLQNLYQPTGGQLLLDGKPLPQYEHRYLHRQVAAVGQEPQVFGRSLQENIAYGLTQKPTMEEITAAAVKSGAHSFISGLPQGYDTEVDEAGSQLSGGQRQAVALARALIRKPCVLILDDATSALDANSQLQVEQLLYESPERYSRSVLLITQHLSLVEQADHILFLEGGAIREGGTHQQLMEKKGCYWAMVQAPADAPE
T1 sequence (Q03519 1-686): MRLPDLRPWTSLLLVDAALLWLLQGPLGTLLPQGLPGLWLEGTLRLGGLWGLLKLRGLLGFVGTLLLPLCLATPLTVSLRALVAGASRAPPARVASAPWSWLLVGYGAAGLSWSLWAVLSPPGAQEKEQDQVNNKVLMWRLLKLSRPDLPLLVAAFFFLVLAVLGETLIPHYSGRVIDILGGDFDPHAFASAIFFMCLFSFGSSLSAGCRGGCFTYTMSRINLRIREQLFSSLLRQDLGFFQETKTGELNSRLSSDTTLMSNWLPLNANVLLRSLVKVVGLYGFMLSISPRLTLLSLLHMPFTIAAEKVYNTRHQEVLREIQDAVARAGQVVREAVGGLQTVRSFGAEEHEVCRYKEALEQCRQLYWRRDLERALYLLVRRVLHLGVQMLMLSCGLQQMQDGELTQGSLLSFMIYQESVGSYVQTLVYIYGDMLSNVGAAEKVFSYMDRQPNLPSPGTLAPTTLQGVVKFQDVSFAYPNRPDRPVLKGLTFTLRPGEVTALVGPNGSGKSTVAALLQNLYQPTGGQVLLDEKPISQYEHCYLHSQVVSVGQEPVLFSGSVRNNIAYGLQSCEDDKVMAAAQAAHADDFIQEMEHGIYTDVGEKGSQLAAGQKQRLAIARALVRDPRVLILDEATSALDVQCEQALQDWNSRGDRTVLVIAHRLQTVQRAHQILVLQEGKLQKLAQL
In short: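 Iodinated index peptide (125I via chloramine-T) premixed with unlabelled competitor peptide, then added to streptolysin O–permeabilized human LCL721 cells for TAP-mediated transport into the ER. Translocated index peptide is given as a fraction of that recovered without competitor.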

TAP [2] = assay: Direct TAP-mediated translocation of radiolabeled peptides, murine TAP; format: biochemical; settings: data not shown
TAP [3] = biological target: T1, TAP; assay: Direct TAP-mediated translocation of radiolabeled peptides, human TAP; format: biochemical; settings: streptolysin O–permeabilized LCL721 cells; Con A–Sepharose recovery; Fig. 1 B
In short: (§1)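 Test peptides carrying an N-linked glycosylation sequon are radioiodinated (Na-125I, chloramine-T) and added to streptolysin O–permeabilized LCL721 cells. Peptide reaching the ER acquires an N-glycan and is recovered on Con A–Sepharose, given as a fraction of total input. Controls are samples run without ATP and TAP-deficient T2 cells.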

Con A = assay: Con A–Sepharose recovery in the absence of ATP; format: binding; settings: no N-linked glycan, Fig. 1 B
In short: as §1

Row | Substance | IC50 (TAP [1]) | translocation by murine TAP (TAP [2]) | translocation by human TAP (TAP [3]) | recovery by Con A–Sepharose in the absence of ATP (Con A)
1 | FASGNYSAL [wt-S] | 12 µM | – | – | –
2 | TVNKTERAY [compound 417, reference compound] | – | very efficiently translocated | very efficiently translocated | –
3 | TVNKTES [O-β-GlcNAc]AY [417-G] | – | – | also translocated by TAP | not itself a ligand for Con A
4 | TVNKTESAY [417-S] | – | very efficiently translocated | very efficiently translocated | –
